Data: PubChem BioAssay
Inconclusive results are not listed.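 Rule for the calls, unless noted: active = RAM network inhibition above 8.4% in each of two replicates, 3 SD over the compound average; inconclusive = above 8.4% inhibition in only one replicate; inactive = 8.4% inhibition or less in each replicate.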

What was measured:
[1] = S. cerevisiae growth inhibition in permissive medium (OD615), pilot counter-assay for S. cerevisiae lifespan shortening project, permissive growth control (AID 705;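 active = growth inhibition above 25% in both replicates, a cutoff set 3 SD above the mean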); conditions: OD615, 24 h, at 10 µM, stronger effect = higher value
In short: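 System: Engineered DeaD yeast | Buffer or medium: SC raffinose/galactose permissive medium | Incubation: Cells pre-grown 4 h, then 24 h compound exposure, 30 °C humidified | Measured by: Absorbance (optical density) at 615 nm | Read-out: Reduction in yeast growth (OD615)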

[2] = S. cerevisiae growth inhibition in restrictive medium, OD615, pilot screen, restrictive growth control, yeast lifespan reduction project (AID 706;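 active = growth inhibition above a set limit, 3 SD over mean compound inhibition, in both replicates, cut at about 43% in these data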;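 note: modified DeaD lifespan yeast strain shifted to restrictive glucose medium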); conditions: OD615, 48 h, at 10 µM, stronger effect = higher value
In short: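 Material: modified S. cerevisiae; Medium: glucose-based CSMM-D restrictive medium; Compound dosing: one concentration, 10 µM final, 0.25% DMSO; Incubation: 48 h compound exposure at 30 °C; Measured by: OD615.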

[3] = doxorubicin toxicity protection in MRP-1 cells – H69AR cells, CellTiter-Glo, duplicate, MRP-1 activator project, pilot screen (AID 807;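 active = viability increase at or above a cutoff of the median across tested compounds plus 3 SD, cut at about 8.5% in these data, passing the limit was not always enough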;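 note: compound pretreatment 18-22 h then 72 h combined with doxorubicin; 0% = doxorubicin alone and 100% = vehicle without doxorubicin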); conditions: H69AR viability with doxorubicin, CellTiter-Glo luminescence; at 10 µM; stronger effect = higher value
[4] = viability of HCT116 without oncogenic beta-catenin – human colon tumor cells, pilot screen (AID 823;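 active = cell viability at or below a set limit in both duplicate runs, the limit being the all-compound median minus 4 SD, cut at about 23% in these data, passing the limit was not always enough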;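 note: 0% = wells killed by 20 µM Hyamine and 100% = untreated DMSO cell wells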); conditions: HCT116 beta-catenin knockout viability, CellTiter-Glo, 60 h; at 10 µM; stronger effect = lower value
[5] = viability of PTEN-null HCT116 cells – cell-based, HCT116 clonal line, CellTiter-Glo, pilot screen (AID 824;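 active = viability at or below 27.92% in each of two runs, the all-compound median minus 4 SD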;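 note: 0% = 20 µM Hyamine control and 100% = vehicle cell control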); conditions: HCT116 PTEN-deleted viability, 60 h, at 10 µM, stronger effect = lower value
[6] = RAM pathway blockade in budding yeast – dse1pr::URA3 reporter, 5-FOA selection, pilot screen (AID 869;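 active = inhibition over a set limit, the all-compound mean plus 3 SD, in both replicate runs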;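 note: 0% = DMSO wells with no growth and 100% = 10 µM 1-NA-PP1 with full growth; RAM network block rescues cells from 5-FOA so hits raise OD615 growth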); conditions: S. cerevisiae dse1pr::URA3 5-FOA growth, OD615, 2 d; at 10 µM; stronger effect = higher value; strain carries analog-sensitive mutant Cbk1 kinase
[7] = RAM signaling pathway blockade in yeast – S. cerevisiae, Pdr1DBD-CYC8 efflux-inhibited sensitized strain, primary screen (AID 1298);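 note: 0% = DMSO untreated cells without growth and 100% = 10 µM 1-NA-PP1 full growth; higher means more yeast growth rescued from 5-FOA killing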; conditions: S. cerevisiae cbk1-as DSE1-URA3 strain, 5-FOA growth OD615, 2 d; at 50 µM; stronger effect = higher value

Cc1c(Br)cc(C(=O)NCCCN2CCOCC2)c(C)c1C
inactive: growth inhibition [1] -0.405% | growth inhibition [2] -4.69% | viability increase [3] -3.23% | viability [4] 94.8% | viability [5] 93.6% | inhibition [6] 0.595% | RAM network inhibition [7] 0.82%

CC(=O)C1(O)C(C)CC2C3CCC4CC(O)CCC4(C)C3=CCC21C (stereo not drawn)
inactive: growth inhibition [1] -8.11% | growth inhibition [2] -5.04% | viability increase [3] -1.36% | viability [4] 97.2% | viability [5] 90.2% | inhibition [6] 0.305% | RAM network inhibition [7] 9.58%

CCCCn1c(CCNC(=O)CCC)nc2ccccc21
inactive: growth inhibition [1] -9.84% | growth inhibition [2] 4.55% | viability increase [3] -0.74% | viability [4] 99.1% | viability [5] 108% | inhibition [6] 2.43% | RAM network inhibition [7] -0.53%

Cc1ccc2[nH]c(=O)c3cc(C(=O)N(C)Cc4ccco4)sc3c2c1
inactive: growth inhibition [1] -11.6% | growth inhibition [2] -4.44% | viability increase [3] -5.5% | viability [4] 71.4% | viability [5] 67.5% | inhibition [6] -0.255% | RAM network inhibition [7] -1.79%

O=C(CSc1nc2c(c(=O)n1-c1ccc(Cl)cc1)SCC2)NCc1ccco1
inactive: growth inhibition [1] -4.73% | growth inhibition [2] -0.115% | viability increase [3] -4.49% | viability [4] 86.2% | viability [5] 89% | inhibition [6] 0.225% | RAM network inhibition [7] 4.2%

COc1ccccc1N1CCN(C(=O)c2sc3nc(-c4ccc(F)cc4)cn3c2C)CC1
inactive: growth inhibition [1] -6.38% | growth inhibition [2] 2.76% | viability increase [3] -1.57% | viability [4] 57.6% | viability [5] 58.8% | inhibition [6] 0.235% | RAM network inhibition [7] 1.42%

COc1ccc(NC(=O)Nc2cccc(OC)c2)cc1
inactive: growth inhibition [1] -3.64% | growth inhibition [2] -19.4% | viability increase [3] -0.65% | viability [4] 95.3% | viability [5] 93.4% | inhibition [6] 1.02% | RAM network inhibition [7] 1.14%

Cc1nn(C)c(C)c1S(=O)(=O)N(CC(=O)NCc1cccs1)c1ccc(C(C)C)cc1
inactive: growth inhibition [1] -16.9% | growth inhibition [2] -13.5% | viability increase [3] -3.06% | viability [4] 99% | viability [5] 87.5% | inhibition [6] 2.2% | RAM network inhibition [7] 8.44%

N#Cc1cnn(CC2CCCCC2)c1N
inactive: growth inhibition [1] -15.6% | growth inhibition [2] -8.75% | viability increase [3] -0.89% | viability [4] 89.4% | viability [5] 93.2% | inhibition [6] 1.57% | RAM network inhibition [7] 3.68%

COc1ccc(CCNc2nc(=O)[nH]nc2C)cc1OC
inactive: growth inhibition [1] -14.6% | growth inhibition [2] -16.5% | viability increase [3] -1.65% | viability [4] 96% | viability [5] 96.5% | inhibition [6] 2.62% | RAM network inhibition [7] 0.16%

CCn1c(-c2cc(OC)ccc2OC)csc1=Nc1c(C)n(C)n(-c2ccccc2)c1=O
inactive: growth inhibition [1] -11.1% | growth inhibition [2] -22.9% | viability increase [3] 0.28% | viability [4] 93.8% | viability [5] 92.5% | inhibition [6] 1.58% | RAM network inhibition [7] 4.62%

O=C(Sc1nnc(-c2ccccc2)o1)N1c2ccccc2Sc2ccccc21
inactive: growth inhibition [1] 15.4% | growth inhibition [2] 21.9% | viability increase [3] -4.17% | viability [4] 85.1% | viability [5] 89.7% | inhibition [6] 2.49% | RAM network inhibition [7] 3.79%

CCn1c(SCC(=O)NCC2CCCO2)nc2c(c1=O)SC(C)C2 (stereo not drawn)
inactive: growth inhibition [1] -2.03% | growth inhibition [2] -29.9% | viability increase [3] -1.87% | viability [4] 103% | viability [5] 98% | inhibition [6] 0.93% | RAM network inhibition [7] 2.66%

Cc1cccc(-n2c(O)c(C=Nc3ccc4c(c3)OCO4)c3ccccc3c2=O)n1
inactive: growth inhibition [1] 1.54% | growth inhibition [2] -8.37% | viability increase [3] -0.5% | viability [4] 89.3% | viability [5] 80.2% | inhibition [6] 0.93% | RAM network inhibition [7] 2.46%

CCS(=O)(=O)NCC(c1cccnc1)N1CCN(c2ccccc2OC)CC1 (stereo not drawn)
inactive: growth inhibition [1] -2.57% | growth inhibition [2] -3.32% | viability increase [3] -0.33% | viability [4] 98.3% | viability [5] 105% | inhibition [6] 1.11% | RAM network inhibition [7] 3.37%

COCCNC(=O)C1CC(=O)N(c2ccc(F)c(Cl)c2)C1 (stereo not drawn)
inactive: growth inhibition [1] -2.14% | growth inhibition [2] -4% | viability increase [3] 0.07% | viability [4] 105% | viability [5] 95.7% | inhibition [6] 0.835% | RAM network inhibition [7] 1.14%

CS(=O)(=O)NCCCc1ccccc1
inactive: growth inhibition [1] -3.13% | growth inhibition [2] 9.6% | viability increase [3] -1.36% | viability [4] 96.6% | viability [5] 94.5% | inhibition [6] 0.325% | RAM network inhibition [7] -0.88%

O=C(CN1CCN(c2ncccn2)CC1)NCCC1=CCCCC1
inactive: growth inhibition [1] -8.09% | growth inhibition [2] -27.1% | viability increase [3] -2.15% | viability [4] 94% | viability [5] 93.7% | inhibition [6] 1.9% | RAM network inhibition [7] 5.02%

O=c1[nH]c2ccc(Cl)cc2c(-c2ccccc2)c1N1CCOCC1
inactive: growth inhibition [1] -4.65% | growth inhibition [2] -0.51% | viability increase [3] -3.04% | viability [4] 89.4% | viability [5] 88% | inhibition [6] 0.985% | RAM network inhibition [7] 1.15%

O=C(CCC(=O)OCCCC(F)(F)C(F)(F)F)Nc1ccccc1
inactive: growth inhibition [1] -3.25% | growth inhibition [2] 3.78% | viability increase [3] 1.41% | viability [4] 100% | viability [5] 104% | inhibition [6] 0.785% | RAM network inhibition [7] 3.34%

O=c1cc(N2CCOCC2)[nH]c(=O)n1-c1ccc(Cl)cc1
inactive: growth inhibition [1] -5.36% | growth inhibition [2] -6.01% | viability increase [3] -1.67% | viability [4] 105% | viability [5] 97.2% | inhibition [6] 1.17% | RAM network inhibition [7] 1.09%

Cc1nn2c(=O)cc(CSc3nc4ccccc4[nH]3)nc2s1
inactive: growth inhibition [1] -3.92% | growth inhibition [2] 2.41% | viability increase [3] -2.31% | viability [4] 103% | viability [5] 103% | inhibition [6] 1.35% | RAM network inhibition [7] 0.17%

CSc1ncccc1C(=O)OCC(=O)c1cc2ccccc2o1
inactive: growth inhibition [1] -12.5% | growth inhibition [2] -20.7% | viability increase [3] 0.25% | viability [4] 85% | viability [5] 93.7% | inhibition [6] 3.42% | RAM network inhibition [7] 4.75%

CC(C)N1CCc2c(sc(NC(=O)c3ccc(S(=O)(=O)N4CCOCC4)cc3)c2C#N)C1
inactive: growth inhibition [1] -4.83% | growth inhibition [2] -3.24% | viability increase [3] -2.2% | viability [4] 85.3% | viability [5] 86.3% | inhibition [6] 0.75% | RAM network inhibition [7] 1.3%
